Laboratory results published in the EternaBench riboswitch data.

Test system: MS2 coat protein
Assay: apparent Kd, MS2 coat protein; higher = weaker binding; RNA-MaP array; FMN 200 µM where present
In short: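 Apparent Kd: the median of filtered binding-curve fits from single clusters. Designs were transcribed on Illumina sequencing-chip clusters by stalled E. coli RNA polymerase and titrated with SNAP-549-labelled MS2 coat protein from 0.7 or 1.5 nM, doubling to 3 µM, in 100 mM Tris-HCl pH 7.5, 80 mM KCl, 4 mM MgCl2, BSA, DTT, yeast tRNA and Tween-20. Each series ran without and then with constant ligand, and green signal was normalised to red-channel RNA signal and control-cluster median Fmax.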

[1] = designed as: ON switch for flavin mononucleotide, no ligand
[2] = ligand present: flavin mononucleotide, designed as: ON switch for flavin mononucleotide
[3] = designed as: OFF switch for flavin mononucleotide, no ligand
[4] = ligand present: flavin mononucleotide, designed as: OFF switch for flavin mononucleotide

| Sequence | apparent Kd [1] | apparent Kd [2] | apparent Kd [3] | apparent Kd [4] |
| --- | --- | --- | --- | --- |
| UGGUCAUGAUCAGGAUAUUAACAUGGGCUACAUUAAGAAGGGAUAGUGAGAUACGAACUACAUGAGGAUCACCCAUGUGUUGUU | 0.0687 µM | 0.0554 µM | – | – |
| UGGUCAUGAUCAGGAUAUUAACAUGGGCUACAUUAAGAAGGGAUAGUGAGAUACGAACUGAACAUGAGGAUCACCCAUGUUGUU | 0.24 µM | 0.104 µM | – | – |
| UGGUUGGGAGGAUAUCCAAUAUAUGACAUGAGGAUCACCCAUGUUUCCACUCGUACCUCCGGAGAAGGCCCUUCCU | – | – | 0.0228 µM | 0.0216 µM |
| UGGUUGUGUGUCAGGAUAUGGUCUGGUGUUUCGGGCUAGAAGGGACAUGAGGAUCACCCAUGUGGCUGGCGGGU | – | – | 0.262 µM | 0.439 µM |
| UGUACUCAAAGAGUACCAAUACGAACAUGAGGAUCACCCAUGUAGGAUAUGCUACUCAAAGAGUAGCAGAAGGACAUGUGCCUA | – | – | 0.019 µM | 0.0763 µM |
| UGUAUGGACAGAGGAUAUGCCGAUAGGAUCUACUAUCGAAGAAUCCUCACAUGAGGAUCACCCAUGUAGAAGGCUGUUCAUACU | – | – | 0.0082 µM | 0.0341 µM |
| UGUAUGGACAGAGGAUAUGCCGGUAGGAUCUACUAUCGAAGAAUCCUCACAUGAGGAUCACCCAUGUAGAAGGCUGUCCAUACU | – | – | 0.00936 µM | 0.0428 µM |
| UGUAUGUAGGAGAAGGAGGACUUCAUGAGGAUCACCCAUGUGUUAGGACUUAGGAUAUCUGACGACAUGAGGAUCACCCAUGUG | 0.537 µM | 0.355 µM | – | – |
| UGUAUUAAUGGAGGAUAUCGAUAUCAAACAUGAGGAUCACCCAUGUUGAGGAUCACCCAUGUCCAUGAGAAGGCUGGCGUACUU | 0.0304 µM | 0.0292 µM | – | – |
| UGUCAGAGCAGAGGAUAUUACAUGAGGAUCACCCAUGUAUGAACCAAUAGCUGGAAACAGCAAUGUAAGAAGGCUGCUCCGACA | – | – | 0.0119 µM | 0.13 µM |
| UGUCCAUAGCAGAAGGACAUGAAUAACCAUGAAAACAUGAGGAUCACCCAUGUAGGAUAUGCUAUGGACUAAGAGCGAAAGCUC | – | – | 0.015 µM | 0.175 µM |
| UGUCCAUAGCAGAAGGACAUGAGGAUCACCCAUGUAAUAAAACAUCCAAAUGUAGGAUAUGCUAUGGACUAAGAGCGAAAGCUC | – | – | 0.0289 µM | 0.606 µM |
| UGUCCAUAGCAGAAGGACAUGUAUAACCAUGAAAACAUGAGGAUCACCCAUGUAGGAUAUGCUAUGGACUAAGAGCGAAAGCUC | – | – | 0.00857 µM | 0.0688 µM |
| UGUCGGAGCAGAGGAUAUACAUGAGGAUCACCCAUGUAAAUGGAAGAAGCCUGGAAACAGGCAAUGUAGAAGGCUGCUCCGACA | – | – | 0.132 µM | 0.97 µM |
| UGUCGGAGCAGAGGAUAUACAUGAGGAUCACCCAUGUAAUAAAGUGAAGCCUGGACACAGGCAAUGUAGAAGGCUGCUCCGACA | – | – | 0.0127 µM | 0.0879 µM |
| UGUCGGAGCAGAGGAUAUUACAUGAGGAUCACCCAUGUAUGAACCAAUAGCUGGAAACAGCAAUGUAAGAAGGCAGCUCCGACA | – | – | 0.00511 µM | 0.00882 µM |
| UGUCGGAGCAGAGGAUAUUACAUGAGGAUCACCCAUGUAUGAACCAAUAGCUGGAAACAGCACUGUAAGAAGGCUGCUCCGACA | – | – | 0.00867 µM | 0.0962 µM |
| UGUCGGAGCAGAGGAUAUUACAUGAGGAUCACCCAUGUAUGAACCAAUAGCUGGAAUCAGCAAUGUAAGAAGGCUGCUCCGACA | – | – | 0.0175 µM | 0.167 µM |
| UGUCGGAGCAGAGGAUAUUACAUGAGGAUCACCCAUGUAUGAACCAAUAGCUGGAGACAGCAAUGUAAGAAGGCUGCUCCGACA | – | – | 0.0122 µM | 0.171 µM |
| UGUCGGAGCAGAGGAUAUUACAUGAGGAUCACCCAUGUAUGAACCCAUAGCUGGAAACAGCAAUGUAAGAAGGCUGCUCCGACA | – | – | 0.00897 µM | 0.0824 µM |
| UGUCGGAGCAGAGGAUAUUACAUGAGGAUCACCCAUGUAUUAACCAAUAGCUGGAAACAGCAAUGUAAGAAGGCUGCUCCGACA | – | – | 0.00511 µM | 0.00787 µM |
| UGUGCGUAUGUGAGGAUAUGCUGGUCCUUGGAUCGGCAGAAGGCACAUGAGGAUCACCCAUGUGGUGUCGUUCA | – | – | 0.264 µM | 0.0272 µM |
| UGUGUGUGACAGGAUAUGCAGGUUAUGAGACGGGUAGAAGGGUCUACAUGAGGAUCACCCAUGUGGCCGGUUGG | – | – | 0.018 µM | 0.0169 µM |
| UGUGUUAUCGGAGGAUAUCGAUAUCAAACAUGAGGAUCACCCAUGUUGAGGAUCACCCAUGUUCACGAGAAGGCCGGCGUACUC | 0.112 µM | 0.194 µM | – | – |
| UGUUACUAGUAAGGAUAUACUAGCGAUAAGCUAGUAGAAGGUACAGUCUUUUGUAUAUCAUGUUUACAUGAGGAUCACCCAUGU | 0.00909 µM | 0.00749 µM | – | – |
| UGUUGUAAACAGAACAUGAGGAUCACCCAUGUGCUCUCGUGUAAGGAUAUACAUUCGUAUGGAAAGUAGAAGGUACUAAUUAUG | 0.103 µM | 0.117 µM | – | – |
| UGUUGUAUUACAGGAUAUCUAGAAUUUUUAUUUAGAGAAGGGUAUUCACAUGAGGAUCACCCAUGUAUAUACGAGGAAGUUGUG | 0.0337 µM | 0.0338 µM | – | – |

| Sequence | apparent Kd [1] | apparent Kd [2] | apparent Kd [3] | apparent Kd [4] |
| --- | --- | --- | --- | --- |
| UGUUGUAUUACAGGAUAUCUAGGAUUUUUAUUUAGAGAAGGGUAUUCACAUGAGGAUCACCCAUGUAUAUACGAGGAAGUUGUG | 0.0402 µM | 0.0413 µM | – | – |
| UGUUGUAUUACAGGAUAUCUAUUAUUUUUAUAUAGAGAAGGGUAUUCACAUGAGGAUCACCCAUGUAUAUACGAGGAAGUUGUG | 0.0372 µM | 0.0408 µM | – | – |
| UGUUGUUGAUAGGAUAUACAGGUAGGAGUAGGAGUAGAAGGAUCUACAUGAGGAUCACCCAUGUAGGAGUGAGA | – | – | 0.0161 µM | 0.0177 µM |
| UUAAAUAGUGUGAGGAUAUGCUGGUCCUUGGAUCAGCAGAAGGCACAUGAGGAUCACCCAUGUAGUUAAUUUUA | – | – | 0.0399 µM | 0.253 µM |
| UUAAAUCAUGUAGGAUAUGCAUGGCGAAGCUACGCAGAAGGACAUGAGGAUCACCCAUGUGCUAGCGUCUGAGAACAGAUGCAA | – | – | 0.042 µM | 0.235 µM |
| UUAAAUCAUGUAGGAUAUGCAUGGCGAAGCUACGCAGAAGGACAUGAGGAUCACCCAUGUUAUAGCUACUGAGUUCAGUGGCAA | – | – | 0.107 µM | 0.231 µM |
| UUAAAUCAUGUAGGAUAUGCAUGGCGAAGCUACGCAGAAGGACAUGAGGAUCACCCAUGUUCUGGCUACCGAGUUCGGUGGCAA | – | – | 0.0207 µM | 0.0833 µM |
| UUAAAUCAUGUAGGAUAUGCGUGGAGAAACUAUGCAGAAGGACAUGAGGAUCACCCAUGUGCUUCCGUCUGCGUACAGAUGGUA | – | – | 0.0263 µM | 0.156 µM |
| UUAACUCAUGUAGGAUAUGCAUGGCGAAGCUACGCAGAAGGACAUGAGGAUCACCCAUGUUCUAGCGUCUGAAUACAGAUGCAA | – | – | 0.0537 µM | 0.303 µM |
| UUAACUCAUGUAGGAUAUGCAUGGCGAAGCUACGCAGAAGGACAUGAGGAUCACCCAUGUUCUAGCGUCUGAGUACAGAUGCAA | – | – | 0.0434 µM | 0.29 µM |
| UUAAUUAUACAAGGAUAUCUAAUGGACUUACGACAAACAUGAGGAUCACCCAUGUAAAUAUAUAAAGAGAAGGUGUAUUUUCAG | 0.0735 µM | 0.0415 µM | – | – |
| UUAAUUAUACAAGGAUAUCUAUUGUAAUUUCGUCUUACAUGAGGAUCACCCAUGUUAAUAUUUUUAGAGAAGGUGUAUUUUCAG | 0.113 µM | 0.0637 µM | – | – |
| UUAAUUAUACAAGGAUAUCUAUUGUAGUUUCGACUUACAUGAGGAUCACCCAUGUUUUUAUGUUUAGAGAAGGUGUAUUUUCAG | 0.104 µM | 0.0773 µM | – | – |
| UUAAUUAUACAAGGAUAUCUAUUGUUCUUUCGACAUACAUGAGGAUCACCCAUGUUAAUAUAUAUAGAGAAGGUGUAUUUUCAG | 0.0422 µM | 0.0263 µM | – | – |
| UUAAUUUGAUGAUAUUAUGAUAUUAGAAGGCUGUACAUGUUGAUACAUGAGGAUCACCCAUGUAUAGAGGAUAUAGACAAUUUU | – | – | 0.0278 µM | 0.0573 µM |
| UUACGUCCCAUUUACAUGAGGAUCACCCAUGUCGAAAGACAUGAGGAUAUGCUACCUAAUUGGUAGCAGAAGGCAUGGACGUCG | 0.662 µM | 0.347 µM | – | – |
| UUACUAUUACAGAAGGCUAAAUAAUAUAUAAAUGGAGGAUAUGUAACAUGAGGAUCACCCAUGUUUCACCCACAUGAGGAUCAC | – | – | 0.00845 µM | 0.0238 µM |
| UUACUAUUGGAGAAGGCUCGAUAAUAUAUAAAGGGAGGAUAUCCAACAUGAGGAUCACCCAUGUUUCACCCAUAUGAGGAUCAC | – | – | 0.0148 µM | 0.0157 µM |
| UUACUCAUGUAAGGAUAUGCAGCCGAAACGGCUGCAGAAGGUACUAAAAUACAUGAGGAUCACCCAUGUCUUUUUAAUUUAGAU | 0.0755 µM | 0.0476 µM | – | – |
| UUACUCAUGUAAGGAUAUGCAGCCGAAACGGCUGCAGAAGGUACUAUAAUACAUGAGGAUCACCCAUGUCUUUUUAAUUUAGAC | 0.0512 µM | 0.078 µM | – | – |
| UUACUCAUGUAAGGAUAUGCAGCCGUUUCGGCUGCAGAAGGUACUAUAAUACAUGAGGAUCACCCAUGUCUUUUUAAUUUUUAU | 0.0887 µM | 0.0404 µM | – | – |
| UUAGAUUAUUGAGGAUAUGGAUAUUUUUAUUAACCAGAAGGCAAACUCAACAUGAGGAUCACCCAUGUAUAAAGGGUAUUAGUU | – | – | 0.0956 µM | 0.0927 µM |
| UUAGAUUAUUGAGGAUAUGGAUCUUAUUAUUAACCAGAAGGCAAACUCAACAUGAGGAUCACCCAUGUAUAAAGGGUAUUAGUU | – | – | 0.0895 µM | 0.0834 µM |
| UUAGGACAAGCAGGAUAUGUAACAUGAGGAUCACCCAUGUUGAGACUUUGGCACUCCUACAUGCAGCAGAAGGGCUUCAAACCU | – | – | 0.0297 µM | 0.0664 µM |
| UUAUAAAGUGUGAGGAUAUGCUGGUCCAUAGAUCAGCAGAAGGCACAUGAGGAUCACCCAUGUAAUAUAUUUUU | – | – | 0.0288 µM | 0.133 µM |
| UUAUACGUUGAGGAUAUGCGACUUUUUUUAGUUGUAGAAGGCGAUACAUGAGGAUCACCCAUGUUUAUGGGCAU | – | – | 0.166 µM | 0.218 µM |
| UUAUACGUUGAGGAUAUGUUAUUUAGUAUAGUUACAGAAGGCGAUACAUGAGGAUCACCCAUGUUUAUGGGCAU | – | – | 0.196 µM | 0.153 µM |
